As a reminder, the IC50 is the concentration that inhibits the measured activity by half.

We go through one compound from ChEMBL document CHEMBL3351895, “Cytotoxicity of synthesized 1,4-naphthoquinone analogues on selected human cancer cell lines” (Bioorg Med Chem, 2014).

Experiment [1] has as its system U-937. The experiment in a line: Cytotoxicity against human U937 cells assessed as cell survival after 24 hrs by XTT assay. In kind it is functional, cell-based. (In general: Formazan colour is commonly taken as a measure of viable cells.)
The nature of experiment [2]: Cell cycle arrest in human U937 cells assessed as accumulation at subG1 phase at 2 ug/ml after 24 hrs by propidium iodide staining-based flow cytometric analysis (reference value: 15.1%). In kind it is functional. Particulars: U-937. The method, boiled down: (§1)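 U937 cells in complete RPMI 1640 (10% FBS, 25 mM HEPES, 2 mM glutamine) seeded at 2 × 10^6 cells/ml in flasks, recovered 24 h, then treated with compounds in DMSO (2 µg/ml). Cisplatin (10 µM) served as positive control and DMSO as negative control. Cells were harvested at 24 or 48 h and stained with propidium iodide. Phase percentages were gated on singlet cells by flow cytometry. Three independent experiments.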

Experiment [3] is described as follows: Cell cycle arrest in human U937 cells assessed as accumulation at G0/G1 phase at 2 ug/ml after 24 hrs by propidium iodide staining-based flow cytometric analysis (reference value: 41.7%). In kind it is functional. Particulars: U-937. The method, boiled down:
as §1
(In general: In flow cytometry, cells or beads pass a laser one at a time.)

Experiment [4] can be described thus: Cell cycle arrest in human U937 cells assessed as accumulation at S phase at 2 ug/ml after 24 hrs by propidium iodide staining-based flow cytometric analysis (reference value: 30.7%). It counts as functional. The conditions noted are these: U-937. The method, boiled down: as §1
A short description of experiment [5]: Cell cycle arrest in human U937 cells assessed as accumulation at G2/M phase at 2 ug/ml after 24 hrs by propidium iodide staining-based flow cytometric analysis (reference value: 12.5%). It counts as functional. The conditions noted are these: U-937. The method, boiled down: as §1
A short description of experiment [6]: Cell cycle arrest in human U937 cells assessed as accumulation at subG1 phase at 2 ug/ml after 48 hrs by propidium iodide staining-based flow cytometric analysis (reference value: 1.1%). In kind it is functional. The conditions noted are these: U-937. The method, boiled down:
as §1

The nature of experiment [7]: Cell cycle arrest in human U937 cells assessed as accumulation at G0/G1 phase at 2 ug/ml after 48 hrs by propidium iodide staining-based flow cytometric analysis (reference value: 54.6%). In kind it is functional. Particulars: U-937. The method, boiled down:
as §1

The nature of experiment [8]: Cell cycle arrest in human U937 cells assessed as accumulation at S phase at 2 ug/ml after 48 hrs by propidium iodide staining-based flow cytometric analysis (reference value: 25.7%). In kind it is functional. The conditions noted are these: U-937. The method, boiled down: as §1
The nature of experiment [9]: Cell cycle arrest in human U937 cells assessed as accumulation at G2/M phase at 2 ug/ml after 48 hrs by propidium iodide staining-based flow cytometric analysis (reference value: 16.6%). It counts as functional. The conditions noted are these: U-937. The method, boiled down: as §1
Experiment [10] concerns U-937. Briefly: Induction of apoptosis in human U937 cells assessed as necrotic cells at 2 ug/ml after 24 hrs by annexin V-FITC/propidium iodide staining-based flow cytometry (reference value: 24.7%). It counts as functional.
The subject of experiment [11] is U-937. Briefly: Induction of apoptosis in human U937 cells assessed as late apoptotic cells at 2 ug/ml after 24 hrs by annexin V-FITC/propidium iodide staining-based flow cytometry (reference value: 3%). It counts as functional.
For experiment [12], the system named is U-937. Briefly: Induction of apoptosis in human U937 cells assessed as early apoptotic cells at 2 ug/ml after 24 hrs by annexin V-FITC/propidium iodide staining-based flow cytometry (reference value: 6.3%). In kind it is functional.
For experiment [13], the system named is U-937. Briefly: Induction of apoptosis in human U937 cells assessed as viable cells at 2 ug/ml after 24 hrs by annexin V-FITC/propidium iodide staining-based flow cytometry (reference value: 66%). It counts as functional. Particulars: U-937, 24 h, read-out: Activity.
The subject of experiment [14] is U-937. Briefly: Induction of apoptosis in human U937 cells assessed as necrotic cells at 2 ug/ml after 48 hrs by annexin V-FITC/propidium iodide staining-based flow cytometry (reference value: 1.4%). In kind it is functional.
For experiment [15], the system named is U-937. The experiment in a line: Induction of apoptosis in human U937 cells assessed as late apoptotic cells at 2 ug/ml after 48 hrs by annexin V-FITC/propidium iodide staining-based flow cytometry (reference value: 11.7%). In kind it is functional.
The subject of experiment [16] is U-937. The experiment in a line: Induction of apoptosis in human U937 cells assessed as early apoptotic cells at 2 ug/ml after 48 hrs by annexin V-FITC/propidium iodide staining-based flow cytometry (reference value: 5.7%). It counts as functional.
In experiment [17] the test system is U-937. Briefly: Induction of apoptosis in human U937 cells assessed as viable cells at 2 ug/ml after 48 hrs by annexin V-FITC/propidium iodide staining-based flow cytometry (reference value: 81.3%). Particulars: U-937, 48 h, read-out: Activity. It counts as functional.
In experiment [18] the test system is U-937. Briefly: Induction of apoptosis in human U937 cells assessed as caspase 3/7 activation at 2 ug/ml after 24 hrs by fluorescence reader relative to control. In kind it is functional. The method, boiled down: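 U937 cells (2 × 10^6/ml, 24 h recovery) were exposed for 24 h to compounds in DMSO (2 µg/ml), with cisplatin 10 µM and DMSO controls. Cells were pelleted and resuspended in RPMI, at least 2 × 10^5 cells per well. (DEVD)2 substrate was added and cells incubated 2 h at 37 °C, 5% CO2, resuspended every 20 min. Fluorescence was read at 544/590 and 544/620 nm.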

Experiment [19] can be described thus: Cytotoxicity against human SNO cells assessed as cell survival after 48 hrs by XTT assay.
For experiment [20], the system named is MCF7. Briefly: Cytotoxicity against human MCF7 cells assessed as cell survival after 48 hrs by XTT assay. The conditions noted are these: MCF7, 48 h.
The test system of experiment [21] is HeLa. Briefly: Cytotoxicity against human HeLa cells assessed as cell survival after 48 hrs by XTT assay.
Experiment [22] concerns DU-145. Briefly: Cytotoxicity against human DU145 cells assessed as cell survival after 48 hrs by XTT assay. The conditions noted are these: DU-145, 48 h.
For experiment [23], the system named is PBMC. The experiment in a line: Cytotoxicity against human PBMC assessed as cell survival after 24 hrs by fluorescence assay.

Regarding `Cc1cc(O)c2c(c1F)C(=O)C=CC2=O`, the Activity entry in experiment [1] was “Not toxic”; in experiment [2], 8.2%; in experiment [3], 69.2%; in [4], 17.4%; in experiment [5], 4.7%; in experiment [6], 11.8%. Besides, the Activity in experiment [7] worked out at 64.8%; in experiment [8] it was 15.9%; in experiment [9], 6.9%; in experiment [10], 61.1%; in experiment [11] it was 34.2%; in experiment [12], 10.2%. Also, the Activity in experiment [14] is 53.9%; in experiment [15] it was 42.6%; in experiment [16], 1%; in experiment [18] it was -5.21%. In addition, the results for the viability at 2 µg/mL in [13] and in [17] were 4.5% and 1.6%, respectively. For the same compound, the 50% inhibitory concentration (IC50) in experiment [19] worked out at 18.9 µM; in experiment [20], 20.3 µM; in experiment [21], 10.2 µM; in experiment [22], 15.4 µM; in experiment [23] it was 189 µM.
